pEC50, pIC50: −log10 of the molar value. Active and inactive are the calls of the source. The calls are words filed in the database; no cut-off is given here.
Tests used:
[1] = Toxicity in BALB/c nude mouse xenografted with human MDA-MB-436 cells assessed as effect on animal mortality at 1.6 to […], po BID for 28 days followed by treatment was interruption and monitored for additional 2 months; type: organism-based; conditions: in vivo, dose 1.6-3.1 mg/kg, time 28 day
[2] = Ratio of drug level in brain to plasma of C57BL/6 mouse brain at 10 mg/kg, po after 1 hrs; type: ADME, organism-based
Procedure, shortened: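 C57BL/6 mice were given 10 mg/kg po in 0.5% MC and sampled at 1, 2 and 4 h. Brain was homogenized in 3 volumes of saline, and brain and plasma were protein-precipitated with acetonitrile, then measured by LC-MS/MS. Brain (ng/g) was expressed as a percentage of plasma (ng/mL). Values are means of three mice.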

[3] = Drug level in C57BL/6 mouse brain at 10 mg/kg, po after 1 hrs; type: ADME, organism-based; conditions: read-out: Drug uptake
Procedure, shortened: (§1)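 C57BL/6 mice (n=3) dosed orally at 10 mg/kg in 0.5% MC. Plasma and brain are sampled at 1, 2 and 4 h. Brain is homogenized in 3 volumes of saline, then acetonitrile protein precipitation; plasma is likewise precipitated. Both are analysed by LC–MS/MS and reported as means.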

[4] = Drug level in C57BL/6 mouse brain at 10 mg/kg, po after 4 hrs; type: ADME, organism-based; conditions: read-out: Drug uptake; procedure, shortened: as §1
[5] = Toxicity in BALB/c nude mouse xenografted with human NCI-H209 cells assessed as induction of body weight loss at […], po BID for 28 days and co-treated with 50 mg/kg, po QD TMZ for 5 consecutive days at start of study and again 14 days later relative to TMZ alone; type: organism-based; conditions: in vivo, dose 0.75 mg/kg, time 28 day
[6] = Drug level in C57BL/6 mouse plasma at 10 mg/kg, po after 4 hrs; type: ADME, organism-based; procedure, shortened: as §1
[7] = biological target: Organic anion transporter 3 (Homo sapiens, UniProt Q8TCC7); test: Inhibition of OAT3 (unknown origin)
[8] = biological target: Solute carrier organic anion transporter family member 1B3 (Homo sapiens, UniProt Q9NPD5); test: Inhibition of OATP1B3 (unknown origin)
[9] = biological target: Solute carrier family 22 member 6 (Homo sapiens, UniProt Q4U2R8); test: Inhibition of OAT1 (unknown origin)
[10] = biological target: Broad substrate specificity ATP-binding cassette transporter ABCG2 (Homo sapiens, UniProt Q9UNQ0); test: Inhibition of BCRP (unknown origin) up to 30 uM
[11] = biological target: Solute carrier organic anion transporter family member 1B1 (Homo sapiens, UniProt Q9Y6L6); test: Inhibition of OATP1B1 (unknown origin)
[12] = AUC (0 to infinity) in Beagle dog at 2 mg/kg, po by LC-MS/MS analysis; type: ADME, organism-based, Canis lupus familiaris; design: route oral, time infinity, dose 2 mg/kg; conditions: in vivo
Procedure, shortened: (§2)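 Three Beagle dogs; iv dose 1 mg/kg in 25% DMA in water; oral dose 2 mg/kg in 0.5% CMC-Na. Plasma drug concentrations are measured by LC–MS/MS. Values are the mean of three dogs.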

[13] = Cmax in Beagle dog at 2 mg/kg, po by LC-MS/MS analysis; type: ADME, organism-based, Canis lupus familiaris; design: route oral, dose 2 mg/kg; conditions: in vivo; procedure, shortened: as §2
[14] = Clearance in Beagle dog at 1 mg/kg, iv by LC-MS/MS analysis; type: ADME, organism-based, Canis lupus familiaris; conditions: in vivo; procedure, shortened: as §2
[15] = Volume of distribution at steady state in Sprague-Dawley rat at 2 mg/kg, iv by LC-MS/MS analysis; type: ADME, organism-based; conditions: in vivo, read-out: Vdss
Procedure, shortened: (§3)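 Pharmacokinetics in Sprague-Dawley rats, three per group. iv 2 mg/kg in 38% DMA in water; po 5 mg/kg. Plasma was protein-precipitated, diluted with water and analysed by LC-MS/MS using an acetonitrile/0.1% formic acid gradient. Values are means of three rats.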

[16] = AUC (0 to infinity) in Sprague-Dawley rat at 2 mg/kg, iv by LC-MS/MS analysis; type: ADME, organism-based; design: time infinity, route intravenous, dose 2 mg/kg; conditions: in vivo
Procedure, shortened: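 Sprague-Dawley rats (n=3) get 2 mg/kg iv formulated in 38% DMA in water. Plasma is protein-precipitated and quantified by LC–MS/MS (C18, acetonitrile/0.1% formic acid gradient). Parameters are means of the three rats.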

[17] = Tmax in ICR mouse at 10 mg/kg, po by LC-MS/MS analysis; type: ADME, organism-based; conditions: in vivo
Procedure, shortened: (§4)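 Three ICR mice per arm. iv dose 1 mg/kg in 5% DMA in water; oral dose 10 mg/kg in 0.5% MC. Plasma was processed by protein precipitation, diluted with water and quantified by LC-MS/MS (C18 column, acetonitrile/0.1% formic acid gradient). Values are means of three animals.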

[18] = Half life in ICR mouse at 1 mg/kg, iv by LC-MS/MS analysis; type: ADME, organism-based; conditions: in vivo
Procedure, shortened: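 Male/female unspecified ICR mice, n=3 per route. Intravenous 1 mg/kg in 5% DMA in water; oral 10 mg/kg in 0.5% MC. Plasma is processed by protein precipitation and analysed by LC–MS/MS using an acetonitrile/0.1% formic acid gradient. Values are means of the three animals.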

[19] = Apparent permeability from apical to basolateral side in human Caco-2 cells; type: ADME, cell-based
[20] = Unbound fraction in dog plasma; type: ADME, cell-free, Canis lupus familiaris
[21] = Unbound fraction in mouse plasma; type: ADME, cell-free
[22] = Unbound fraction in human plasma; type: ADME, cell-free
MDA-MB-231 = test: Antiproliferation activity against human MDA-MB-231 cells incubated for 7 days by CellTiter-Glo luminescent cell viability assay; type: functional, cell-based; conditions: MDA-MB-231, 168 h
Procedure, shortened: (§5)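 Seeding density is set per line for log growth over 7 days. Cells attach 16 h, then are treated in duplicate with a 10-point dilution series for 7 days. CellTiter-Glo luminescence (ATP) is read, and viability is expressed relative to mock-treated control. EC50 is the mean of three independent experiments run in triplicate.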

HCC1395 = test: Antiproliferation activity against human HCC1395 cells expressing BRCA1 mutant incubated for 7 days by CellTiter-Glo luminescent cell viability assay; type: functional, cell-based; conditions: HCC1395, 168 h; procedure, shortened: as §5
[23] = Clearance in rat liver microsomes; type: ADME, Microsome
Cytochrome P450 2C8 = Cytochrome P450 2C8 (Homo sapiens, UniProt P10632); test: Inhibition of CYP2C8 (unknown origin); type: ADME
[24] = Oral bioavailability in ICR mouse at 10 mg/kg by LC-MS/MS analysis; type: ADME, organism-based; conditions: in vivo; procedure, shortened: as §4
[25] = Oral bioavailability in Sprague-Dawley rat at 5 mg/kg by LC-MS/MS analysis; type: ADME, organism-based; conditions: in vivo; procedure, shortened: as §3
[26] = Clearance in mouse liver microsomes; type: ADME, Microsome; conditions: read-out: CLH
hERG (KCNH2) = hERG (KCNH2) (Homo sapiens, UniProt Q12809); test: Inhibition of human ERG activity at 20 uM by functional cellular assay
[27] = Inhibition of PARylation in PBMC in patient with ovarian cancer at >= 10 mg BID during phase I study; type: functional, Homo sapiens; conditions: dose mg >=10
[28] = biological target: Solute carrier family 22 member 2, OCT2 (Homo sapiens) (UniProt O15244); test: Inhibition of OCT2 (unknown origin) up to 50 uM; conditions: dose microM <=50
[29] = Tmax in Sprague-Dawley rat at 5 mg/kg, po by LC-MS/MS analysis; conditions: in vivo

Sequence of Cytochrome P450 2C8 (P10632 whole entry): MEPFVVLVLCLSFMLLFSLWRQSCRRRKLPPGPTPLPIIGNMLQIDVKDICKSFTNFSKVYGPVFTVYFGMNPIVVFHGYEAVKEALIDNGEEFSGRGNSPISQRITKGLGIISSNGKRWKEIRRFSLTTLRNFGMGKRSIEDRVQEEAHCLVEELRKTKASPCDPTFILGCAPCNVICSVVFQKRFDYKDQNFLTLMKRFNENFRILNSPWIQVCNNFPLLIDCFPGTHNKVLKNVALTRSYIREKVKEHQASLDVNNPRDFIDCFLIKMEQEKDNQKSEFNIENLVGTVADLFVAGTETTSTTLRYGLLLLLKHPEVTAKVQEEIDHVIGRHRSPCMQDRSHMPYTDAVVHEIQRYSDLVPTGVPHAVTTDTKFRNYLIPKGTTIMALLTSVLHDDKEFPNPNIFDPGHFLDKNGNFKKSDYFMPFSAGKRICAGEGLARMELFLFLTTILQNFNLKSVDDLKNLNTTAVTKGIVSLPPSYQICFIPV
Sequence of Solute carrier organic anion transporter family member 1B3 (Q9NPD5 whole entry): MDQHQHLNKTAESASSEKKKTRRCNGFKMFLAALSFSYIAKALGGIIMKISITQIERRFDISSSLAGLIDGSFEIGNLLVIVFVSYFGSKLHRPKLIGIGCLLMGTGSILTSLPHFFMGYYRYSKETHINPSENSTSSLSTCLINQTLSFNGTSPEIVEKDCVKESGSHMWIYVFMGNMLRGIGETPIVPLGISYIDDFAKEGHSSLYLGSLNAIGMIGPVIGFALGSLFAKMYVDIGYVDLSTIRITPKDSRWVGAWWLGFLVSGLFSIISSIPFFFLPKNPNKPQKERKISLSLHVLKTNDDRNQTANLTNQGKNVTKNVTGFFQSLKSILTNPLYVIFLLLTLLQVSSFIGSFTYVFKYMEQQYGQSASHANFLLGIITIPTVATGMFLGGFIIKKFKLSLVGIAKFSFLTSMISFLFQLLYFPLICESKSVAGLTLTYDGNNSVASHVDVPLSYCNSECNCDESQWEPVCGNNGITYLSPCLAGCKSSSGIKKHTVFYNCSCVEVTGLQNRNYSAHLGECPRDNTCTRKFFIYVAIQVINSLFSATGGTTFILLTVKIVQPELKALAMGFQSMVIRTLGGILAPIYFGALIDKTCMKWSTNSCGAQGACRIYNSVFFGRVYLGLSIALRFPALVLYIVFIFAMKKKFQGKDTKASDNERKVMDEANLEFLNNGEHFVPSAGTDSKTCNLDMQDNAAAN
Sequence of Organic anion transporter 3 (Q8TCC7 whole entry): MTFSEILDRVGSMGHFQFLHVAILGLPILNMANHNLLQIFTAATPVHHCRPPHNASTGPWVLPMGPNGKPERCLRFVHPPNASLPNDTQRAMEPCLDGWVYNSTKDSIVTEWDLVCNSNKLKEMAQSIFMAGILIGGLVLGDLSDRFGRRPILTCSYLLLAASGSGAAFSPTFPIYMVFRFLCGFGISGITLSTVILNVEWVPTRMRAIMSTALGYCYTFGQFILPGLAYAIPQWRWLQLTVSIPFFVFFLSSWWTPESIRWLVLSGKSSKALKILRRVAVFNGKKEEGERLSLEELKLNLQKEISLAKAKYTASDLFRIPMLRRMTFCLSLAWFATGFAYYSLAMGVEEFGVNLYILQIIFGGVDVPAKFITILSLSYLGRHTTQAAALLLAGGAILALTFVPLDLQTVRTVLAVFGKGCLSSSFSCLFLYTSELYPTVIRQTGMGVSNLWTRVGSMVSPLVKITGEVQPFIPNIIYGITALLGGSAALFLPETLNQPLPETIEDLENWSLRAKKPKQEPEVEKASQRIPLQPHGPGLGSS
Sequence of Solute carrier family 22 member 2, OCT2 (Homo sapiens) (O15244 whole entry, looked up): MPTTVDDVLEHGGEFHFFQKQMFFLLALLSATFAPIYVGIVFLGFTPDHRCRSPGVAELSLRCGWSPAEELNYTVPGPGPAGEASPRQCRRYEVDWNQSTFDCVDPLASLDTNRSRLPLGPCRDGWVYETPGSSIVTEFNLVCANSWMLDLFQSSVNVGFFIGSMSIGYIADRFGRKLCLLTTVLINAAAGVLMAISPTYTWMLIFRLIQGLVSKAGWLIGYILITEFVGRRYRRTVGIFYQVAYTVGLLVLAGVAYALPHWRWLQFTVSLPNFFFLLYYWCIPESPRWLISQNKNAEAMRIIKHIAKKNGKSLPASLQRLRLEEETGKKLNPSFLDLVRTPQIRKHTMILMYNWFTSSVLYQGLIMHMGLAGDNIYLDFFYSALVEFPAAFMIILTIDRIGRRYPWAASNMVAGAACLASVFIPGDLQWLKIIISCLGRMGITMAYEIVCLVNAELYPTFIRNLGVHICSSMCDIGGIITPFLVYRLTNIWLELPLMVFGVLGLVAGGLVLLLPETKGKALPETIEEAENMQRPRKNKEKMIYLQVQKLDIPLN
Sequence of hERG (KCNH2) (Q12809 whole entry): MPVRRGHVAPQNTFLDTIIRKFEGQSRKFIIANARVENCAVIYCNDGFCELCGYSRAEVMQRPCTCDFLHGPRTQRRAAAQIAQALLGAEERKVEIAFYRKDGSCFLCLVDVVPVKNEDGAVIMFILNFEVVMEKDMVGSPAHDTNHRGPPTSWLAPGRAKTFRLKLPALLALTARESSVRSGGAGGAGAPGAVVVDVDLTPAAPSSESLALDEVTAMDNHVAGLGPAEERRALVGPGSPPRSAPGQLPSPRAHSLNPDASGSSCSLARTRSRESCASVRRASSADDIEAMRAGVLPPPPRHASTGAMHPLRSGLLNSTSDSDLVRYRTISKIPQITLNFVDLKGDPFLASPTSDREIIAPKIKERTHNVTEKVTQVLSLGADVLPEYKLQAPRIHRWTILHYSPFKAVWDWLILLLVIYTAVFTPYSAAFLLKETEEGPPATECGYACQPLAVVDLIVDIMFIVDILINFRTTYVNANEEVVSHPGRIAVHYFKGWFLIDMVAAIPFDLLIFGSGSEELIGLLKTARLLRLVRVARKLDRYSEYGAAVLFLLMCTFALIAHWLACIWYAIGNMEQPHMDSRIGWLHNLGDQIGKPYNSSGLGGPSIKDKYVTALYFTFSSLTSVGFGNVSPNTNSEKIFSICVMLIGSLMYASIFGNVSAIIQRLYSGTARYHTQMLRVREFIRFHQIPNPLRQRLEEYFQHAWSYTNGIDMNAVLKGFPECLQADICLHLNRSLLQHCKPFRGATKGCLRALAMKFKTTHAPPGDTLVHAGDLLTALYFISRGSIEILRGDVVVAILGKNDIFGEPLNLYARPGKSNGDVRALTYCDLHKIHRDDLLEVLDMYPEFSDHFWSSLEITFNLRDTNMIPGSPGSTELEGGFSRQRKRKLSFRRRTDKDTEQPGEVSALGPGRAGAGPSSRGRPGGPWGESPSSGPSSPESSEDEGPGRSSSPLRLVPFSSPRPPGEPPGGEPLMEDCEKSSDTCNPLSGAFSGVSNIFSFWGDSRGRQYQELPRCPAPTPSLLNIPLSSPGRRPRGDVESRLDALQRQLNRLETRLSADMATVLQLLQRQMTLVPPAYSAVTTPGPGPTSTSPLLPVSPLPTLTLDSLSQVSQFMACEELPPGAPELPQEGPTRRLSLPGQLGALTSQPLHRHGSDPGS
Sequence of Broad substrate specificity ATP-binding cassette transporter ABCG2 (Q9UNQ0 whole entry): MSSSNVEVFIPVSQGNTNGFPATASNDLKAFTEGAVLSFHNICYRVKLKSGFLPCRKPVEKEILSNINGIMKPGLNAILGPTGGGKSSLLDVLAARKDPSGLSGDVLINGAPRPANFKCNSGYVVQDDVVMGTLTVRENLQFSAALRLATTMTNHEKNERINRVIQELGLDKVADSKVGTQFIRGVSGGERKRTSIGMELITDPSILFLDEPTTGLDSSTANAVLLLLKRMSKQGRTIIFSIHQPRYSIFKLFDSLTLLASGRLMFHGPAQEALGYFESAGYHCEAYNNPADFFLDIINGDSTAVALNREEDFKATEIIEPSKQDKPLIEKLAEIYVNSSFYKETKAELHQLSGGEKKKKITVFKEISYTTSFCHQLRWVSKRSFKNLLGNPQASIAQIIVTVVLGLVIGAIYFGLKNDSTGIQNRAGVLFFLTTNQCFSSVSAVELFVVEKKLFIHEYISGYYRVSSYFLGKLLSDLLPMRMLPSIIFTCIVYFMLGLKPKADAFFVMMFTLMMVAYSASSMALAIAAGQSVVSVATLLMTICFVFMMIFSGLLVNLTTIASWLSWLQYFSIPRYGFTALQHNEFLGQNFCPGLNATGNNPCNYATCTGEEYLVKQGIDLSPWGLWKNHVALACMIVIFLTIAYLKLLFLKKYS
Sequence of Solute carrier family 22 member 6 (Q4U2R8 whole entry): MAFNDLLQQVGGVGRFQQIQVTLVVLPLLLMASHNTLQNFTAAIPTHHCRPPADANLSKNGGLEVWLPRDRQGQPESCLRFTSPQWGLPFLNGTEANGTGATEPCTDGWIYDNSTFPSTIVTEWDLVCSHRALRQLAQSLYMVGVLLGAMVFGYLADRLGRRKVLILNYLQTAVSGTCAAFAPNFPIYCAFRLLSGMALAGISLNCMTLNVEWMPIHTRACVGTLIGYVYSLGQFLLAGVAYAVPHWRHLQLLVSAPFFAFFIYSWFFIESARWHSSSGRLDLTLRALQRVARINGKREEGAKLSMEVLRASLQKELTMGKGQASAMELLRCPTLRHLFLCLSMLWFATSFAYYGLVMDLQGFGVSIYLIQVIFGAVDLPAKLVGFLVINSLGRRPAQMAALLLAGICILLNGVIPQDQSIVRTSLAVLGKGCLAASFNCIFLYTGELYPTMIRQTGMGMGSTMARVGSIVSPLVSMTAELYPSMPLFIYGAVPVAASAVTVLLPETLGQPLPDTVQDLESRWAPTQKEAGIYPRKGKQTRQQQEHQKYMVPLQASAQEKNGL

For C[C@]12CCCN1CC1=NNC(=O)c3cc(F)cc4[nH]c2c1c34 [PAMIPARIB], the Activity [1] was “Non-Toxic”, the BPR [2] was 17.4% and the concentration at 1 h [3] was 613 ng/g. For the same compound, the concentration at 4 h [4] was 135 ng/g, the Activity [5] was “Non-Toxic” and the concentration at 4 h [6] was 707 ng/mL. The pIC50 [7] was 4.62, the pIC50 [8] was 4.71 and the pIC50 [9] was 4.32. For the same compound, the “inhibition (INH)” value [10] was “Not Active”, the pIC50 [11] was 4.71 and the AUC(0-inf) [12] was 1600 ng·h/mL. The Cmax [13] was 502 ng/mL, the CL [14] was 15.2 mL/kg/min and the Vd [15] was 6.92 L/kg. It also gave an AUC(0-inf) [16] of 1480 ng·h/mL, a Tmax [17] of 35 min and a half-life [18] of 237 min. The Papp A→B [19] was 30.3 ×10⁻⁶ cm/s, the fraction unbound [20] was 0.21 and the fraction unbound [21] was 0.15. The fraction unbound [22] was 0.043, the pEC50 (MDA-MB-231) was under 5.00 and the pEC50 (HCC1395) was 7.37. For the same compound, the microsomal CLint [23] was 7.2 µL/min/mg, the pIC50 (Cytochrome P450 2C8) was under 5.00 and the F [24] was 98.7%. The bioavailability [25] was 93.7%, the CLint scaled [26] was 12.9 mL/min/kg and the inhibition at 20 µM (hERG (KCNH2)) was 51%. For the same compound, the “inhibition (INH)” value [27] was over 80%, the inhibition [28] was “inactive” and the Tmax [29] was 1 h.
